Results as given in ChEMBL document CHEMBL3045749, “Antifeedant and insecticide properties of a limonoid from Melia azedarach (Meliaceae) with potential use for pest management” (2003).
Activity calls are given as the source filed them. No cut-off for these calls is given here.

Experiments:
Epilachna [1] = experiment: Antifeedant activity against third-instar larval stage of Epilachna paenulata infested cucurbita maxima leaves assessed as increase in larval mortality measured at 96 hr by no choice leaf disk assay; format: functional
Outline: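 Same no-choice setup (four third-instar larvae per dish, treated C. maxima leaves renewed every 48 h, six replicates, mortality scored every 24 h). LD50 derived by probit analysis of mortality at 96 h.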

Epilachna [2] = experiment: Antifeedant activity against third-instar larval stage of Epilachna paenulata infested cucurbita maxima leaves assessed as decrease in food consumption at 0.25 to 4 ug/cm2 measured after 24 hr by no choice leaf disk assay relative to untreated control; format: functional, organism-based
Outline: (§1)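 No-choice test: four third-instar E. paenulata larvae per Petri dish fed C. maxima leaves (renewed every 48 h) with known amounts of compound or solvent applied by syringe. Six replicates per treatment, plus unfed starved controls. Leaf consumption, body weight and mortality recorded every 24 h.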

Epilachna [3] = experiment: Antifeedant activity against third-instar larval stage of Epilachna paenulata infested cucurbita maxima leaves assessed as decrease in food consumption at 0.25 to 4 ug/cm2 measured after 6 days by no choice leaf disk assay relative to untreated control; format: functional, organism-based; outline: as §1
Epilachna [4] = experiment: Antifeedant activity against third-instar larval stage of Epilachna paenulata infested cucurbita maxima leaves assessed as feeding reduction after 24 hr by leaf disk choice assay; format: functional
Outline: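 Leaf-disk choice test: two C. maxima seedling cotyledons in a Petri dish under a glass disk with two 1 cm² holes. One third-instar larva placed equidistant from treated and solvent-control disks, fed 24 h. Area eaten estimated visually by quarters, always by the same operator. AI% = (1 − T/C) × 100; Wilcoxon signed paired rank test, α = 0.05.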

Epilachna [5] = experiment: Antifeedant activity against third-instar larval stage of Epilachna paenulata infested cucurbita maxima leaves assessed as decrease in food consumption at 0.25 to 4 ug/cm2 measured after 48 hr by no choice leaf disk assay relative to untreated control; format: functional, organism-based; outline: as §1
Epilachna [6] = experiment: Antifeedant activity against third-instar larval stage of Epilachna paenulata infested cucurbita maxima leaves assessed as decrease in larval weight gain at 1 to 4 ug/cm2 measured after 96 hr by no choice leaf disk assay relative to untreated control; format: functional, organism-based; outline: as §1
Epilachna [7] = experiment: Antifeedant activity against third-instar larval stage of Epilachna paenulata infested cucurbita maxima leaves assessed as larval mortality at 0.25 to 4 ug/cm2 measured after 24 hr by no choice leaf disk assay relative to untreated control; format: functional; outline: as §1
Epilachna [8] = experiment: Antifeedant activity against third-instar larval stage of Epilachna paenulata infested cucurbita maxima leaves assessed as decrease in larval weight gain at 0.25 to 4 ug/cm2 measured after 144 hr by no choice leaf disk assay relative to untreated control; format: functional, organism-based; outline: as §1

Compound	LD50 (Epilachna [1]) [microg/cm2]	Activity (Epilachna [2])	Activity (Epilachna [3])	ED50 (Epilachna [4]) [microg/cm2]	Activity (Epilachna [5])	Activity (Epilachna [6])	mortality (Epilachna [7]) [%]	Activity (Epilachna [8])
C/C=C(\C)C(=O)O[C@H]1C[C@@H](OC(C)=O)[C@@]2(C(=O)OC)CO[C@H]3[C@@H](O)[C@@](C)([C@]45O[C@@]4(C)[C@@H]4C[C@H]5O[C@@H]5OC=C[C@@]54O)[C@H]4[C@]1(CO[C@]4(O)C(=O)OC)[C@@H]32 [AZADIRACHTIN A]	1.24	inactive	Active	0.72	Active			
CC(=O)O[C@@H]1C[C@H](O)[C@@]23COC(O)[C@]1(C)[C@@H]2C[C@@H](O)[C@]1(C)[C@@H]3[C@H](O)C(=O)[C@@]2(C)[C@H](c3ccoc3)C[C@H]3O[C@@]312 (stereo partly drawn) [MELIARTENIN]	0.76	Active	Active	0.8		Active	20	Active
CC(=O)O[C@@H]1C[C@H](O)[C@@]23CO[C@@H](O)[C@]1(C)[C@@H]2C[C@@H](O)[C@]1(C)[C@@H]3C(=O)[C@H](OC(C)=O)[C@@]2(C)[C@H](c3ccoc3)C[C@H]3O[C@]321 [TOOSENDANIN]				3.69				
